# Reference: ChEMBL document CHEMBL4513216, “Probing the Open Global Health Chemical Diversity Library for Multistage-Active Starting Points for Next-Generation Antimalarials” (ACS Infect Dis, 2020)
# Experiment: Toxicity liver stage against HepG2, at 10uM
# Type: cell-based
# Design: test concentration 10 uM, cell line HepG2-A16-CD81EGFP
# Details: human, HepG2-A16-CD81EGFP cells; read-out: INHIBITION
# Summary of the method: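 Uninfected HepG2-A16-CD81EGFP cells, 3 × 10^3 per well, 1536-well, plated on prespotted compound at 10 μM final, parasite-free screening media added to match infected plates; puromycin 10 μM positive, DMSO 0.5% negative; run in parallel with 48 h PbLuc assay at 37 °C, 5% CO2; viability by CellTiter-Glo luminescence, normalized to controls.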
row,Compound,cytotoxicity at 10 µM [%]
1,COc1cccc(CNc2ccc(F)c(Cl)c2)c1O,4.56
2,Cc1cc(C(=O)NC2CCCOc3cc(Cl)ccc32)n(C)n1 (configuration not stated),1.97
3,c1cc(CNCCC2CCCO2)ccn1 (configuration not stated),-0.95
4,CCc1c(C(=O)N2CCOC(C)(C)C2)cnn1-c1ccccn1,-7.92
5,COCCC(=O)N1CCC(c2ncncc2-c2ccnc(N)c2)C1 (configuration not stated),-2.68
6,Cc1nc2n(n1)CC(NCC(=O)NCCCOC(C)C)CC2 (configuration not stated),-5.03
7,O=C(NCCc1cccs1)N1CCCC2(CCC(=O)N(C3CC3)C2)C1 (configuration not stated),-7.82
8,FC(F)Oc1ccc(CNCc2cc(Cl)c3c(c2)OCO3)cc1,2.63
9,Cc1cc(CN2CCCC(Cn3cncn3)C2)no1 (configuration not stated),-2.12
10,CC(C)CC(=O)NCCCc1cc(N)n(-c2ccccc2)n1,-5.29
11,CN(C(=O)c1ccccc1Cl)C1CCN(c2ccccn2)CC1,-0.577
12,Cc1cc(C(=O)NCc2ccc(F)cc2)c2c(C3CCNC3)noc2n1 (configuration not stated),7.08
13,CC(C)n1nc(CN(C)C)c2c1CN(C(=O)CC1CC1)CC2,-6.72
14,Cc1noc(C(C)N2CCN(CCC(=O)N3CCCCC3)CC2)n1 (configuration not stated),-9.24
15,CCOc1ccc(C(=O)N2Cc3cnc(CC)nc3C2)o1,3.34
16,Cn1ccnc1C(=O)NCCS(=O)(=O)c1ccc(C(C)(C)C)cc1,3.62
17,COCCN1CCN(C(=O)C2CC=CC2)Cc2cccnc21,-11.1
18,Cc1ccc(C(=O)N2CCN(Cc3ccsc3)CC2)n1C,0.914
19,COc1ccccc1CNC(=O)CNc1ccccc1C(C)=O,4.7
20,Cc1ccc(CN2CCC3(CC2)CN(C(=O)c2cnccn2)CCO3)o1,-4
21,N#CCCN1CCN(S(=O)(=O)c2ccc(Cl)s2)CC1,14.7
22,COCC1CN(Cc2ccc(C)o2)Cc2cnn(CC3CCOCC3)c21 (configuration not stated),1.87
23,O=c1[nH]c2ccccc2cc1CN(Cc1ccccn1)CC1CCCO1 (configuration not stated),-4.84
24,COCc1nnc2n1CCN(Cc1ccoc1)C2,-2.56

row,Compound,cytotoxicity at 10 µM [%]
1,NC(CC1CCCC1)c1ccc(Oc2ccccc2)cc1 (configuration not stated),3.72
2,CCc1ccc(S(=O)(=O)Nc2cnccc2C)s1,-3.63
3,CN(C)C(=O)C1CN(Cc2cscn2)CCN(S(C)(=O)=O)C1 (configuration not stated),-6.46
4,COc1ccc(C2(C(=O)N3CC[C@@]4(O)CCNC[C@H]4C3)CCCC2)cc1,6.03
5,CCN(C)CC1CCN(C(=O)NCCC2Cc3ccccc3C2)C1 (configuration not stated),0.458
6,CC(=O)c1ccn(CC(=O)Nc2nn(CC3CC3)c3ccccc23)n1,9.34
7,COc1ccc(NC(=O)Cn2ccc3c(=O)n(C)ccc32)cc1OC,-4.34
8,CSCCC(=O)N1CCC(CCC(=O)NCC2CCCO2)CC1 (configuration not stated),10.7
9,Cc1ccc(CN2CCc3onc(C(=O)N4CCCC4)c3C2)o1,6.28
10,c1ccc(CN2Cc3nccn3CC(Cn3cccn3)C2)nc1 (configuration not stated),-105
11,CCc1cnc(N)nc1NCc1ccc(OC)cc1OC,14.7
12,O=C1COC2(CCN(S(=O)(=O)C3CC3)CC2)CN1c1cccnc1,-1.69
13,Cc1cc(C)n(CC(C)NC2CCN(Cc3cccc(O)c3)CC2)n1 (configuration not stated),-2.01
14,Cc1nccnc1N1CCC2(CCCN(C3CCOCC3)C2=O)C1 (configuration not stated),-8.8
15,Cc1c[nH]c(CN(C)C(=O)c2cccc(CCC(C)(C)O)c2)n1,-6.85
16,Cc1cc(C)nc(Nc2cc(C)nc(C3CCN(C(C)C)C3)n2)n1 (configuration not stated),3.06
17,COCCN1CCOCC12CCN(C(=O)Cc1cccs1)CC2,10.8
18,CN1N=C(C(=O)NCc2ccc3c(c2)CCCN3C)CCC1=O,-0.602
19,Cc1ccc(NC2CCN(C(=O)c3cnc(C)s3)CC2)nn1,2.48
20,COCCN1CCN(CC(=O)NC2(C#N)CCCC2)CC1,3.5
21,COCCN1C(=O)c2ccc(C(=O)NCCc3c[nH]cn3)cc2C1=O,-7.13
22,COCc1csc(NC(=O)NCc2ccc(C)s2)n1,2.44
23,CCN(CC)c1ncnc2c(C)nn(CC)c12,-2.01
